# ChEMBL document CHEMBL1152771, “Identification of Shc Src homology 2 domain-binding peptoid-peptide hybrids” (J Med Chem, 2009)
# *1 amine or outer side, *2 acyl side, *3 side chain or, on linkers, in order; H or OH if unused. Where a SMILES comes first, the peptide text is derived from it. [ ]: non-standard residue; d: D form. The star is where a group is joined. X2 = O=C(c1cc(N=C=S)ccc1-c1c2ccc(=O)cc-2oc2cc(O)ccc12)*; Gly(N-but-3-enyl) = O=C(CN(CCC=[*:3])[*:1])[*:2]; X5 = C=CCN([C@@H](CC(C)C)C(=O)[*:2])[*:1]; pY = N[C@@H](Cc1ccc(OP(=O)(O)O)cc1)C(=O)O; 3Amb = NCc1cccc(C(=O)O)c1; NH(but-3-enyl) = C=CCCN*; Ahx = NCCCCCC(=O)O; GABA = NCCCC(=O)O; NHAllyl = C=CCN*
# What was measured:
# [1] = target: T1, SHC-transforming protein 1 (Homo sapiens, UniProt P29353); assay: Displacement of FITC-tagged NH-(CH2)4-CO-phospho-tyrosine-glutamine-glycine-leucine-serine-amide from Shc Src homology 2 domain by fluorescence anisotropy competition assay
# T1 sequence (P29353 whole entry): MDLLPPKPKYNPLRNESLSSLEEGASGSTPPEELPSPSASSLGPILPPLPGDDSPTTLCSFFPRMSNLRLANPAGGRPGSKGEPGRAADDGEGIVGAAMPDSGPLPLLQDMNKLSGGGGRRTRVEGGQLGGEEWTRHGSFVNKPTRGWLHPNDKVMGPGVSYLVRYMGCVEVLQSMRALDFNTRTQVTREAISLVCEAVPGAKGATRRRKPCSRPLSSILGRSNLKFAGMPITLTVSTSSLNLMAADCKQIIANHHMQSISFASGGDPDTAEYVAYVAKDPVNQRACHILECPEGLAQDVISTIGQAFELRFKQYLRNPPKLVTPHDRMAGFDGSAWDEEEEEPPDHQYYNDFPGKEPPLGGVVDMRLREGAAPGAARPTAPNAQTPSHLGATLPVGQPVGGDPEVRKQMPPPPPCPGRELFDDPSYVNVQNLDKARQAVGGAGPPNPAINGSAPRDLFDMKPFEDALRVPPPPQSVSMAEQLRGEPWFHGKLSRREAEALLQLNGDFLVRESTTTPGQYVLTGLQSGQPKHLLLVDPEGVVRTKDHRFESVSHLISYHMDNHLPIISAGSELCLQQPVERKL
# In short: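 Competition FA: preformed complex of 2 μM Shc SH2 domain protein and 10 nM FITC reference peptide in 10 mM HEPES, 150 mM NaCl pH 7.5 with 10% (v/v) DMSO; unlabeled competitors serially diluted from 500 μM. Excitation 485 nm, parallel/perpendicular emission 535 nm. Fractional binding from anisotropy; IC50 where spline (order three, three knots) reached one half.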
# [2] = target: T1, SHC-transforming protein 1; assay: Binding affinity to Shc Src homology 2 domain by fluorescence anisotropy
# In short: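 Direct binding: 5 nM N-terminal fluorescein-labelled peptide in 10 mM HEPES, 150 mM NaCl pH 7.5 with 10% (v/v) DMSO; Shc SH2 protein serially diluted from 100 μM. Excitation 485 nm, parallel and perpendicular emission at 535 nm. Kd from fitting anisotropy versus protein concentration to a single-site binding model.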
SMILES,IC50 [1],further results
C=CCCCCN(CC(=O)N[C@@H](CC(C)C)C(N)=O)C(=O)[C@H](CCC(N)=O)NC(=O)[C@H](Cc1ccc(OP(=O)(O)O)cc1)NC(C)=O,14 µM,
CC(C)C[C@H](NC(=O)CNC(=O)[C@H](CCC(N)=O)NC(=O)[C@H](Cc1ccc(OP(=O)(O)O)cc1)NC(=O)CCNC(=O)c1cc(N=C=S)ccc1-c1c2ccc(=O)cc-2oc2cc(O)ccc12)C(=O)N[C@@H](CO)C(N)=O (HELM PEPTIDE1{[O=C(c1cc(N=C=S)ccc1-c1c2ccc(=O)cc-2oc2cc(O)ccc12)[*:2]].[bAla].[O=C([C@H](Cc1ccc(OP(=O)(O)O)cc1)N[*:1])[*:2]].Q.G.L.S.[am]}$$$$V2.0),,Kd [2]: 1.09 µM
CC(C)C[C@H](NC(=O)CNC(=O)[C@H](CCC(N)=O)NC(=O)[C@H](Cc1ccc(OP(=O)(O)O)cc1)NC(=O)CCCCCNC(=O)c1cc(N=C=S)ccc1-c1c2ccc(=O)cc-2oc2cc(O)ccc12)C(=O)N[C@@H](CO)C(N)=O ({X2-Ahx}-[pY]QGLS-NH2),,Kd [2]: 4.7 µM
CC(=O)N[C@@H](Cc1ccc(OP(=O)(O)O)cc1)C(=O)N[C@@H](CCC(N)=O)C(=O)N(CCC(C)C)CC(=O)N[C@@H](CC(C)C)C(N)=O (HELM PEPTIDE1{[ac].[O=C([C@H](Cc1ccc(OP(=O)(O)O)cc1)N[*:1])[*:2]].Q.[CC(C)CCN(CC(=O)[*:2])[*:1]].L.[am]}$$$$V2.0),17 µM,
CCN(CC(=O)N[C@@H](CC(C)C)C(N)=O)C(=O)[C@H](CCC(N)=O)NC(=O)[C@H](Cc1ccc(OP(=O)(O)O)cc1)NC(C)=O (HELM PEPTIDE1{[ac].[O=C([C@H](Cc1ccc(OP(=O)(O)O)cc1)N[*:1])[*:2]].Q.[CCN(CC(=O)[*:2])[*:1]].L.[am]}$$$$V2.0),19 µM,
CC(=O)NCCCCC(=O)N[C@@H](Cc1ccc(OP(=O)(O)O)cc1)C(=O)N[C@@H](CCC(N)=O)C(=O)NCC(=O)N[C@@H](CC(C)C)C(=O)N[C@@H](CO)C(N)=O (HELM PEPTIDE1{[ac].[O=C(CCCCN[*:1])[*:2]].[O=C([C@H](Cc1ccc(OP(=O)(O)O)cc1)N[*:1])[*:2]].Q.G.L.S.[am]}$$$$V2.0),,Kd [1]: 158 µM
C=CCCCN(CC(=O)N[C@@H](CC(C)C)C(N)=O)C(=O)[C@H](CCC(N)=O)NC(=O)[C@H](Cc1ccc(OP(=O)(O)O)cc1)NC(C)=O,16 µM,
CCSCCN(CC(=O)N[C@@H](CC(C)C)C(N)=O)C(=O)[C@H](CCC(N)=O)NC(=O)[C@H](Cc1ccc(OP(=O)(O)O)cc1)NC(C)=O,34 µM,
CC(=O)N[C@@H](Cc1ccc(OP(=O)(O)O)cc1)C(=O)N[C@@H](CCC(N)=O)C(=O)N(CCCCC#N)CC(=O)N[C@@H](CC(C)C)C(N)=O,44 µM,
CC(=O)N[C@@H](Cc1ccc(OP(=O)(O)O)cc1)C(=O)N[C@@H](CCC(N)=O)C(=O)N(CC(=O)N[C@@H](CC(C)C)C(N)=O)Cc1ccccc1 (HELM PEPTIDE1{[ac].[O=C([C@H](Cc1ccc(OP(=O)(O)O)cc1)N[*:1])[*:2]].Q.[O=C(CN(Cc1ccccc1)[*:1])[*:2]].L.[am]}$$$$V2.0),18.9 µM,
CC(C)C[C@H](NC(=O)CNC(=O)[C@H](CCC(N)=O)NC(=O)[C@H](Cc1ccc(OP(=O)(O)O)cc1)NC(=O)[C@H](CC(C)C)NC(=O)CCNC(=O)c1cc(N=C=S)ccc1-c1c2ccc(=O)cc-2oc2cc(O)ccc12)C(=O)N[C@@H](CO)C(N)=O (HELM PEPTIDE1{[O=C(c1cc(N=C=S)ccc1-c1c2ccc(=O)cc-2oc2cc(O)ccc12)[*:2]].[bAla].L.[O=C([C@H](Cc1ccc(OP(=O)(O)O)cc1)N[*:1])[*:2]].Q.G.L.S.[am]}$$$$V2.0),,Kd [2]: 7.6 µM
C=CCNC(=O)[C@H](CO)NC(=O)[C@H](CC(C)C)NC(=O)CNC(=O)[C@H](CCC(N)=O)NC(=O)[C@H](Cc1ccc(OP(=O)(O)O)cc1)N(CC=C)C(C)=O (HELM PEPTIDE1{[ac].[C=CCN([C@@H](Cc1ccc(OP(=O)(O)O)cc1)C(=O)[*:2])[*:1]].Q.G.L.S.[C=CCN[*:1]]}$$$$V2.0),41 µM,
CC(C)C[C@H](NC(=O)CNC(=O)[C@H](CCC(N)=O)NC(=O)[C@H](Cc1ccc(OP(=O)(O)O)cc1)NC(=O)c1cc(N=C=S)ccc1-c1c2ccc(=O)cc-2oc2cc(O)ccc12)C(=O)N[C@@H](CO)C(N)=O (HELM PEPTIDE1{[O=C(c1cc(N=C=S)ccc1-c1c2ccc(=O)cc-2oc2cc(O)ccc12)[*:2]].[O=C([C@H](Cc1ccc(OP(=O)(O)O)cc1)N[*:1])[*:2]].Q.G.L.S.[am]}$$$$V2.0),,Kd [2]: 12.4 µM
C=CCNC(=O)[C@H](CC(C)C)N(CC=C)C(=O)CNC(=O)[C@H](CCC(N)=O)NC(=O)[C@H](Cc1ccc(OP(=O)(O)O)cc1)NC(C)=O,81 µM,
CC(=O)N[C@@H](Cc1ccc(OP(=O)(O)O)cc1)C(=O)N[C@@H](CCC(N)=O)C(=O)NCC(=O)N[C@@H](CC(C)C)C(N)=O (HELM PEPTIDE1{[ac].[O=C([C@H](Cc1ccc(OP(=O)(O)O)cc1)N[*:1])[*:2]].Q.G.L.[am]}$$$$V2.0),248 µM,
CC(C)C[C@H](NC(=O)CNC(=O)[C@H](CCC(N)=O)NC(=O)[C@H](Cc1ccc(OP(=O)(O)O)cc1)NC(=O)c1cccc(CNC(=O)c2cc(N=C=S)ccc2-c2c3ccc(=O)cc-3oc3cc(O)ccc23)c1)C(=O)N[C@@H](CO)C(N)=O ({X2-3Amb}-[pY]QGLS-NH2),,Kd [2]: 5 µM
CC(=O)N[C@@H](Cc1ccc(OP(=O)(O)O)cc1)C(=O)N[C@@H](CCC(N)=O)C(=O)N(CCCC(F)(F)F)CC(=O)N[C@@H](CC(C)C)C(N)=O,23 µM,
CC(C)C[C@H](NC(=O)CNC(=O)[C@H](CCC(N)=O)NC(=O)[C@H](Cc1ccc(OP(=O)(O)O)cc1)NC(=O)CCCNC(=O)c1cc(N=C=S)ccc1-c1c2ccc(=O)cc-2oc2cc(O)ccc12)C(=O)N[C@@H](CO)C(N)=O ({X2-GABA}-[pY]QGLS-NH2),,Kd [2]: 7.2 µM
C=CCNC(=O)[C@H](CC(C)C)NC(=O)CNC(=O)[C@H](CCC(N)=O)NC(=O)[C@H](Cc1ccc(OP(=O)(O)O)cc1)N(CC=C)C(C)=O,450 µM,
C=CCNC(=O)[C@H](CO)NC(=O)[C@H](CC(C)C)N(CC=C)C(=O)CNC(=O)[C@H](CCC(N)=O)NC(=O)[C@H](Cc1ccc(OP(=O)(O)O)cc1)NC(C)=O (Ac-[pY]QG[X5]S-NHAllyl),353 µM,
CCCN(CC(=O)N[C@@H](CC(C)C)C(N)=O)C(=O)[C@H](CCC(N)=O)NC(=O)[C@H](Cc1ccc(OP(=O)(O)O)cc1)NC(C)=O (HELM PEPTIDE1{[ac].[O=C([C@H](Cc1ccc(OP(=O)(O)O)cc1)N[*:1])[*:2]].Q.[CCCN(CC(=O)[*:2])[*:1]].L.[am]}$$$$V2.0),25.7 µM,
CCOCCN(CC(=O)N[C@@H](CC(C)C)C(N)=O)C(=O)[C@H](CCC(N)=O)NC(=O)[C@H](Cc1ccc(OP(=O)(O)O)cc1)NC(C)=O (HELM PEPTIDE1{[ac].[O=C([C@H](Cc1ccc(OP(=O)(O)O)cc1)N[*:1])[*:2]].Q.[CCOCCN(CC(=O)[*:2])[*:1]].L.[am]}$$$$V2.0),33 µM,
CCC#CCN(CC(=O)N[C@@H](CC(C)C)C(N)=O)C(=O)[C@H](CCC(N)=O)NC(=O)[C@H](Cc1ccc(OP(=O)(O)O)cc1)NC(C)=O,17 µM,
C=CCCNC(=O)[C@H](CO)NC(=O)[C@H](CC(C)C)NC(=O)CN(CCC=C)C(=O)[C@H](CCC(N)=O)NC(=O)[C@H](Cc1ccc(OP(=O)(O)O)cc1)NC(C)=O (Ac-[pY]Q[Gly(N-but-3-enyl)]LS-{NH(but-3-enyl)}),8 µM,
CC(=O)N[C@@H](Cc1ccc(OP(=O)(O)O)cc1)C(=O)N[C@@H](CCC(N)=O)C(=O)N(CCCC(C)C)CC(=O)N[C@@H](CC(C)C)C(N)=O,29 µM,
COCCN(CC(=O)N[C@@H](CC(C)C)C(N)=O)C(=O)[C@H](CCC(N)=O)NC(=O)[C@H](Cc1ccc(OP(=O)(O)O)cc1)NC(C)=O (HELM PEPTIDE1{[ac].[O=C([C@H](Cc1ccc(OP(=O)(O)O)cc1)N[*:1])[*:2]].Q.[COCCN(CC(=O)[*:2])[*:1]].L.[am]}$$$$V2.0),56 µM,
CC(=O)N[C@@H](Cc1ccc(OP(=O)(O)O)cc1)C(=O)N[C@@H](CCC(N)=O)C(=O)N(CCCCF)CC(=O)N[C@@H](CC(C)C)C(N)=O,40 µM,
CC#CCN(CC(=O)N[C@@H](CC(C)C)C(N)=O)C(=O)[C@H](CCC(N)=O)NC(=O)[C@H](Cc1ccc(OP(=O)(O)O)cc1)NC(C)=O,83 µM,
C=CCN(CC(=O)N[C@@H](CC(C)C)C(N)=O)C(=O)[C@H](CCC(N)=O)NC(=O)[C@H](Cc1ccc(OP(=O)(O)O)cc1)NC(C)=O (HELM PEPTIDE1{[ac].[O=C([C@H](Cc1ccc(OP(=O)(O)O)cc1)N[*:1])[*:2]].Q.[C=CCN(CC(=O)[*:2])[*:1]].L.[am]}$$$$V2.0),26.6 µM,
